“Also recorded” adds a separate entry of the source.
How the values were obtained:
[1] = test system: chloroquine-resistant P. falciparum Dd2 parasites; experiment: SYBR Green I dose–response assay against Dd2 parasites; assay type: cell-based; conditions: Plasmodium falciparum, DD2, read-out: EC50 Dd2, chloroquine-resistant P. falciparum Dd2, three or more independent experiments
Summary of the method: (§1)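 Dose–response EC50 values, each from three or more independent experiments. Dd2 and 3D7 runs use chloroquine as comparator. The selectivity index is calculated as HepG2 EC50 divided by Dd2 EC50.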

[2] = test system: wild-type P. falciparum 3D7 cells; experiment: dose–response assay against 3D7 cells; assay type: cell-based; conditions: Plasmodium falciparum, 3D7, read-out: EC50 3D7
Summary of the method: as §1

[3] = test system: HepG2 (liver hepatocellular carcinoma) cells; experiment: HepG2; assay type: cell-based, human; conditions: for selectivity index (SI): HepG2 EC50/EC50 Dd2 cells; for EC50: Homo sapiens, HepG2, read-out: EC50 HepG2
Summary of the method: as §1

[4] = test system: P. falciparum Dd2 cultures; experiment: kinetic kill experiments; assay type: cell-based, Plasmodium falciparum; conditions: for EC50: Plasmodium falciparum, DD2, read-out: 5 × EC50
Summary of the method: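 Asynchronous Dd2 cultures are exposed to test compound for 6, 12, 24 or 48 h at 0.15% DMSO, then washed three times in RPMI and resuspended in culture medium. Parasite growth is monitored daily for 96 h. DHA (50 nM) and atovaquone (6.6 nM) serve as controls.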

[5] = test system: tightly synchronized P. falciparum Dd2 cells; experiment: developmental stage-specific action; assay type: cell-based, Plasmodium falciparum
Summary of the method: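 Tightly synchronized Dd2 cultures are treated with 1.25 μM test compound at 6, 18, 30 or 42 HPI, with 0.1% DMSO-treated infected RBCs as negative control and DHA and atovaquone as positive controls. Every 12 h, Giemsa-stained smears are read. Flow cytometry samples are fixed in 4% paraformaldehyde/0.0075% glutaraldehyde, permeabilized with 0.25% Triton X-100, RNase-treated (50 μg/mL) and YOYO-1 stained; parasitemia is taken by flow cytometry.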

solubility = assay type: physicochemical
Summary of the method: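 DMSO solubility is tested up to 100 mM, the highest concentration tested. For aqueous solubility, PBS is slowly titrated into 10 mM DMSO stock to give 100 μM, the highest concentration tested. Clarity is checked visually against a PBS standard at room temperature over 24 h.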

chemical stability = assay type: physicochemical

SMILES | EC50 [1] [nM] | EC50 [2] [nM] | selectivity index (SI) [3] | EC50 [3] [nM] | further results
CC[C@@]12C=C(C(=O)OC)n3c(c(c4ccccc43)CCN(C(=O)c3cncnc3)CCC1)[C@@H]2c1ccc(O)cc1 [Compound 27, methyl (11S,19S)-11-ethyl-19-(4-hydroxyphenyl)-15-(pyrimidine-5-carbonyl)-8,15-diazatetracyclo[9.6.2.0^2,7.0^8,18]nonadeca-1(18),2(7),3,5,9-pentaene-9-carboxylate] | 730 ± 110 | 1990 ± 300 | >34 | > 25000 | –
C[C@H]1[C@@H](O)O[C@@H]2O[C@@]3(C)CC[C@H]4[C@H](C)CC[C@@H]1[C@@]24OO3 [Dihydroartemisinin (DHA), Dihydroartemisinin, reference compound] | – | – | – | – | EC50 [4]: 50 nM
CC[C@@]12C=C(C(=O)OC)n3c(c(c4ccccc43)CCN(C(=O)c3ccno3)CCC1)[C@@H]2c1ccc(O)cc1 [Compound 28, methyl (11S,19S)-11-ethyl-19-(4-hydroxyphenyl)-15-(1,2-oxazole-5-carbonyl)-8,15-diazatetracyclo[9.6.2.0^2,7.0^8,18]nonadeca-1(18),2(7),3,5,9-pentaene-9-carboxylate] | 2140 ± 360 | 970 ± 30 | >11 | > 25000 | –
O=C1C(O)=C([C@H]2CC[C@H](c3ccc(Cl)cc3)CC2)C(=O)c2ccccc21 [atovaquone, reference compound] | – | – | – | – | EC50 [4]: 6.6 nM
CC[C@@]12C=C(C(=O)OC)n3c(c(c4ccccc43)CCN(C(=O)c3ccco3)CCC1)[C@@H]2c1ccc(O)cc1 [Compound 26, methyl (11S,19S)-11-ethyl-15-(furan-2-carbonyl)-19-(4-hydroxyphenyl)-8,15-diazatetracyclo[9.6.2.0^2,7.0^8,18]nonadeca-1(18),2(7),3,5,9-pentaene-9-carboxylate] | 2480 ± 330 | 1800 ± 360 | >10 | > 25000 | –
CC[C@@]12C=C(C(=O)OC)n3c(c(c4ccccc43)CCN(C(=O)c3cncc(Cl)c3)CCC1)[C@@H]2c1ccc(O)cc1 [Compound 32, methyl (11S,19S)-15-(5-chloropyridine-3-carbonyl)-11-ethyl-19-(4-hydroxyphenyl)-8,15-diazatetracyclo[9.6.2.0^2,7.0^8,18]nonadeca-1(18),2(7),3,5,9-pentaene-9-carboxylate] | 490 ± 100 | 2220 ± 340 | >51 | > 25000 | –
CC[C@@]12C=C(C(=O)OC)n3c(c(c4ccccc43)CCN(C(=O)c3ccccn3)CCC1)[C@@H]2c1ccc(O)cc1 [Compound 30, methyl (11S,19S)-11-ethyl-19-(4-hydroxyphenyl)-15-(pyridine-2-carbonyl)-8,15-diazatetracyclo[9.6.2.0^2,7.0^8,18]nonadeca-1(18),2(7),3,5,9-pentaene-9-carboxylate] | 250 ± 4 | 1190 ± 250 | >100 | > 25000 | parasitemia (flow cytometry) ([5]; Dd2 cells treated at 6, 18 and 30 HPI, 5 x EC50): remarkable decrease in parasitemia; effect on maturation when treated at 42 HPI ([5]; Dd2 cells treated at 42 HPI, 5 x EC50): did not inhibit maturation; stage-specific activity ([5]; synchronized Dd2, 5 x EC50 (1.25 μM), treated at 6, 18, 30 and 42 HPI): prevents exit on the parasite from the schizont stage; also recorded: arrested at the late schizont stage; also recorded: do not advance beyond the late schizont stage; also recorded: act specifically on the trophozoite/schizont stage; effect after 24 h treatment ([4]; 5× EC50, 24 h treatment, based on the 96 h time point): reduces parasitemia; effect after 48 h treatment ([4]; 5× EC50, 48 h treatment): more dramatic parasitocidal effect; kill rate ([4]; Dd2 cultures, 5 × EC50, treatment time required to kill): >24 h; solubility at 24 h (solubility; PBS buffer, aqueous buffer, kinetic from dmso stock): ≥ 0.1 mM; solubility (solubility; biological grade DMSO, organic solvent or mixture): ≥ 100 mM; chemical stability in acidified PBS (chemical stability; 100 μM, PBS pH 2.0 (1.95), 24 h room temperature then 24 h 37 °C, TLC and NMR): no compound breakdown; also recorded: no degradation; chemical stability in PBS pH 7.4 (chemical stability; 100 μM, PBS pH 7.4, 24 h room temperature then 24 h 37 °C, TLC and NMR): no compound breakdown; also recorded: no degradation; chemical stability during NMR experiments (chemical stability; 100 °C for multiple hours): without showing compound breakdown
CC[C@@]12C=C(C(=O)OC)n3c(c(c4ccccc43)CCN(C(=O)c3cccnc3)CCC1)[C@@H]2c1ccc(O)cc1 [Compound 25, methyl (11S,19S)-11-ethyl-19-(4-hydroxyphenyl)-15-(pyridine-3-carbonyl)-8,15-diazatetracyclo[9.6.2.0^2,7.0^8,18]nonadeca-1(18),2(7),3,5,9-pentaene-9-carboxylate] | 550 ± 70 | 2250 ± 400 | >45 | > 25000 | –
CC[C@@]12C=C(C(=O)OC)n3c(c(c4ccccc43)CCN(C(=O)c3ccc[nH]3)CCC1)[C@@H]2c1ccc(O)cc1 [Compound 29, methyl (11S,19S)-11-ethyl-19-(4-hydroxyphenyl)-15-(1H-pyrrole-2-carbonyl)-8,15-diazatetracyclo[9.6.2.0^2,7.0^8,18]nonadeca-1(18),2(7),3,5,9-pentaene-9-carboxylate] | 2980 ± 400 | 3180 ± 70 | – | – | –
CC[C@]12CCCN3CCc4c(n(c5ccccc45)[C@@](O)(C(=O)OC)C1)[C@@H]32 [Compound 1, Vincamine, reference compound] | > 50000 | > 50000 | – | – | –
CC[C@@]12C=C(C(=O)OC)n3c(c(c4ccccc43)CCN(C(=O)c3cncc(Br)c3)CCC1)[C@@H]2c1ccc(O)cc1 [Compound 33, methyl (11S,19S)-15-(5-bromopyridine-3-carbonyl)-11-ethyl-19-(4-hydroxyphenyl)-8,15-diazatetracyclo[9.6.2.0^2,7.0^8,18]nonadeca-1(18),2(7),3,5,9-pentaene-9-carboxylate] | 650 ± 9 | 1700 ± 320 | >38 | > 25000 | –
